Results on 21 molecules are retold here after article PMC12415690 (RSC Advances, 2025).

In brackets after ≈: the same amount, converted by molar mass.

The test system of test [1] is M.tb H37Rv. The note with it: M.tb H37Rv; cited from earlier work.
Test [2] relates to S. aureus (ATCC 23235). In words: Antibacterial zone of inhibition. The format is cell-based. The note with it: Staphylococcus aureus, ATCC23235, read-out: Zone of inhibition in mm, S. aureus (ATCC 23235). The procedure, abridged:
(§1)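 Sterilised nutrient agar, […], was seeded with 18–24 h bacterial subcultures, mixed and poured into Petri dishes. Once the agar set, 6 mm wells were cut with a sterile cork borer and filled with test compound dissolved in DMSO at 100 μg mL−1. Plates were incubated at 37 °C for 24–48 h, and inhibition zones around each well were measured in mm. Ciprofloxacin was the reference standard.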

In test [3] the test system is P. aeruginosa (ATCC 27853). In words: Antibacterial zone of inhibition. Format: cell-based. The note with it: Pseudomonas aeruginosa, ATCC27853, read-out: Zone of inhibition in mm, P. aeruginosa (ATCC 27853). The procedure, abridged:
as §1

In test [4] the test system is E. coli (ATCC 25922). The test is described as follows: Antibacterial zone of inhibition. Particulars: Escherichia coli, ATCC25922, read-out: Zone of inhibition in mm, E. coli (ATCC 25922). The format is cell-based. The procedure, abridged:
as §1

In test [5] the test system is M. tuberculosis H37Rv strain (ATCC 27294). In words: Antitubercular activity, microplate Alamar Blue assay. Format: cell-based. The note with it: Mycobacterium tuberculosis, ATCC27294|H37RV, read-out: MIC μM.
The test system of test [6] is B. subtilis (ATCC 6051). In words: Antibacterial zone of inhibition. The note with it: 100 μg mL^−1; for zone of inhibition at 100 µg/mL: Bacillus subtilis, ATCC6051, read-out: Zone of inhibition in mm, B. subtilis (ATCC 6051), Gram positive; for Zone of inhibition in mm, B. subtilis (ATCC 6051): Gram positive. The format is cell-based, Bacillus subtilis. The procedure, abridged: as §1

As usually defined, the MIC is the least concentration at which growth counts as inhibited. Consider `CCOC(=O)c1sc(N/N=C/c2ccccc2O)nc1C` [(E)-ethyl 2-(2-(2-hydroxybenzylidene)hydrazinyl-4-methylthiazole-5-carboxylate], for which the minimal inhibitory concentration (MIC) in test [1] was 25 µM (≈ 7.63 µg/mL).

On to `CCOC(=O)c1sc(N/N=C(\C)c2ccccn2)nc1C` [(E)-ethyl 4-methyl-(2-(1-(pyridin-2-yl)ethylidene)hydrazinyl)thiazole-5-carboxylate], for which the MIC in test [1] is 12.5 µM (≈ 3.8 µg/mL).

What is called zone of inhibition is the size of the clear area around the sample on an inoculated plate. As for `CCOC(=O)c1sc(N/N=C/c2c(-c3ccc(Cl)cc3)nc3ncccn23)nc1C` [Compound K4, Ethyl(E)-2-(2-((2-(4-chlorophenyl)imidazo[1,2-a]pyrimidin-3-yl)methylene)hydrazineyl)-4-methylthiazole-5-carboxylate], the zone of inhibition at 100 µg/mL in test [2] is 13 mm; in test [3], 11 mm; in test [4], 20 mm; in test [6], 14 mm. Moreover, the MIC in test [5] was 14.2 µM (≈ 6.26 µg/mL).

As for `CCOC(=O)c1sc(N/N=C/c2c(-c3ccc(Br)cc3)nc3ncccn23)nc1C` [Compound K5, Ethyl(E)-2-(2-((2-(4-bromophenyl)imidazo[1,2-a]pyrimidin-3-yl)methylene)hydrazineyl)-4-methylthiazole-5-carboxylate], the zone of inhibition at 100 µg/mL was determined as 11 mm in test [2], 13 mm in test [3], 14 mm in test [4] and 13 mm in test [6]. Further, in test [5], the MIC amounted to 12.9 µM (≈ 6.27 µg/mL).

Take `CCOC(=O)c1sc(N/N=C/c2c(-c3ccc(C#N)cc3)nc3ncccn23)nc1C` [Compound K6, Ethyl(E)-2-(2-((2-(4-cyanophenyl)imidazo[1,2-a]pyrimidin-3-yl)methylene)hydrazineyl)-4-methylthiazole-5-carboxylate]: the zone of inhibition at 100 µg/mL in test [2] came to 17 mm; in test [3] it was 15 mm; in test [4], 10 mm; in test [6], 14 mm. Moreover, the MIC in test [5] was found to be 29 µM (≈ 12.5 µg/mL).

`CCOC(=O)c1cnc(N/N=C/c2c(-c3ccc(C)cc3)nc3ncccn23)s1` [Compound K8, Ethyl(E)-2-(2-((2-(p-tolyl)imidazo[1,2-a]pyrimidin-3-yl)methylene)hydrazineyl)thiazole-5-carboxylate]: the zone of inhibition at 100 µg/mL was 12 mm in test [2], 19 mm in test [3] and 17 mm in test [4]. The minimum inhibitory concentration (MIC) in test [5] was 7.68 µM (≈ 3.12 µg/mL).

Regarding `CCOC(=O)c1cnc(N/N=C/c2c(-c3ccccc3)nc3ncccn23)s1` [Compound K14, Ethyl(E)-2-(2-((2-phenylimidazo[1,2-a]pyrimidin-3-yl)methylene)hydrazineyl)thiazole-5-carboxylate], the zone of inhibition at 100 µg/mL in test [2] amounted to 15 mm; in test [3], 15 mm; in test [4], 12 mm; in test [6], 14 mm. For the same molecule, in test [5], the minimum inhibitory concentration (MIC) was 31.9 µM (≈ 12.5 µg/mL).

For the molecule `CC(=O)c1sc(N/N=C/c2c(-c3ccc(C)cc3)nc3ncccn23)nc1C` [Compound K15, (E)-1-(4-methyl-2-(2-((2-(p-tolyl)imidazo[1,2-a]pyrimidin-3-yl)methylene)hydrazineyl)thiazol-5-yl)ethan-1-one], the zone of inhibition at 100 µg/mL came out at 12 mm in test [2], 14 mm in test [3], 15 mm in test [4] and 13 mm in test [6]. In addition, the MIC in test [5] amounted to 32 µM (≈ 12.5 µg/mL).

With `COc1ccc(-c2nc3ncccn3c2/C=N/Nc2nc(C)c(C(C)=O)s2)cc1` [Compound K16, (E)-1-(2-(2-((2-(4-methoxyphenyl)imidazo[1,2-a]pyrimidin-3-yl)methylene)hydrazineyl)-4-methylthiazol-5-yl)ethan-1-one], the zone of inhibition at 100 µg/mL in test [2] came out at 18 mm; in test [3], 11 mm. In test [5], the MIC was found to be 30.8 µM (≈ 12.5 µg/mL).

With `CC(=O)c1sc(N/N=C/c2c(-c3ccc(F)cc3)nc3ncccn23)nc1C` [Compound K17, (E)-1-(2-(2-((2-(4-fluorophenyl)imidazo[1,2-a]pyrimidin-3-yl)methylene)hydrazineyl)-4-methylthiazol-5-yl)ethan-1-one], the zone of inhibition at 100 µg/mL amounted to 20 mm in test [2], 11 mm in test [3] and 14 mm in test [6]. Further, the MIC in test [5] worked out at 7.91 µM (≈ 3.12 µg/mL).

As to `CC(=O)c1sc(N/N=C/c2c(-c3ccc(Cl)cc3)nc3ncccn23)nc1C` [Compound K18, (E)-1-(2-(2-((2-(4-chlorophenyl)imidazo[1,2-a]pyrimidin-3-yl)methylene)hydrazineyl)-4-methylthiazol-5-yl)ethan-1-one], the zone of inhibition at 100 µg/mL in test [2] is 18 mm; in test [3], 12 mm; in test [4], 15 mm; in test [6], 15 to 20 mm. In test [5], the minimum inhibitory concentration (MIC) is 30.5 µM (≈ 12.5 µg/mL). Further, the “Zone of inhibition in mm, B. subtilis (ATCC 6051)” value (from here on “Zone of inhibition in mm”) in test [6] was found to be 15 mm.

Regarding `CC(=O)c1sc(N/N=C/c2c(-c3ccc(Br)cc3)nc3ncccn23)nc1C` [Compound K19, (E)-1-(2-(2-((2-(4-bromophenyl)imidazo[1,2-a]pyrimidin-3-yl)methylene)hydrazineyl)-4-methylthiazol-5-yl)ethan-1-one], the zone of inhibition at 100 µg/mL in test [2] is 12 mm; in test [3] it was 20 mm; in test [6], 12 mm. Besides, in test [5], the minimum inhibitory concentration (MIC) came out at 13.8 µM (≈ 6.27 µg/mL).

For `CC(=O)c1sc(N/N=C/c2c(-c3ccc(C#N)cc3)nc3ncccn23)nc1C` [Compound K20, (E)-4-(3-((2-(5-acetyl-4-methylthiazol-2-yl)hydrazineylidene)methyl)imidazo[1,2-a]pyrimidin-2-yl)benzonitrile], the zone of inhibition at 100 µg/mL in test [2] was 17 mm; in test [3], 12 mm; in test [4], 14 mm; in test [6], 15 to 20 mm. Moreover, in test [5], the minimal inhibitory concentration (MIC) was 15.6 µM (≈ 6.25 µg/mL). In addition, in test [6], the “Zone of inhibition in mm” value turned out to be 15 mm.

With `CC(=O)c1sc(N/N=C/c2c(-c3ccccc3)nc3ncccn23)nc1C` [Compound K21, (E)-1-(4-methyl-2-(2-((2-phenylimidazo[1,2-a]pyrimidin-3-yl)methylene)hydrazineyl)thiazol-5-yl)ethan-1-one], the zone of inhibition at 100 µg/mL was determined as 19 mm in test [2] and 13 mm in test [6]. Moreover, the MIC in test [5] came out at 33.2 µM (≈ 12.5 µg/mL).

Turning to `CCOC(=O)/C=C1/SC(N/N=C/c2c(-c3ccc(C)cc3)nc3ncccn23)=NC1=O` [Compound K22, Ethyl(E)-2-(4-oxo-2-(2-((E)-(2-(p-tolyl)imidazo[1,2-a]pyrimidin-3-yl)methylene) hydrazineyl)thiazol-5(4H)-ylidene)acetate], the zone of inhibition at 100 µg/mL in test [2] was 15 mm; in test [3], 13 mm; in test [4], 24 mm; in test [6], 15 to 20 mm. Moreover, the minimal inhibitory concentration (MIC) in test [5] was determined as 28.8 µM (≈ 12.5 µg/mL). The “Zone of inhibition in mm” value in test [6] was found to be 15 mm.

Regarding `CCOC(=O)/C=C1/SC(N/N=C/c2c(-c3ccc(OC)cc3)nc3ncccn23)=NC1=O` [Compound K23, Ethyl(E)-2-(2-(2-((E)-(2-(4-methoxyphenyl)imidazo[1,2-a]pyrimidin-3-yl)methylene) hydrazineyl)-4-oxothiazol-5(4H)-ylidene)acetate], the zone of inhibition at 100 µg/mL came out at 16 mm in test [2], 18 mm in test [3] and 24 mm in test [4]. For the same molecule, in test [5], the minimal inhibitory concentration (MIC) was 111 µM (≈ 50 µg/mL).

For the molecule `CCOC(=O)/C=C1/SC(N/N=C/c2c(-c3ccc(F)cc3)nc3ncccn23)=NC1=O` [Compound K24, Ethyl(E)-2-(2-(2-((E)-(2-(4-fluorophenyl)imidazo[1,2-a]pyrimidin-3-yl)methylene) hydrazineyl)-4-oxothiazol-5(4H)-ylidene)acetate], the MIC in test [5] turned out to be 28.5 µM (≈ 12.5 µg/mL).

`CCOC(=O)/C=C1/SC(N/N=C/c2c(-c3ccc(Cl)cc3)nc3ncccn23)=NC1=O` [Compound K25, Ethyl(E)-2-(2-(2-((E)-(2-(4-chlorophenyl)imidazo[1,2-a]pyrimidin-3-yl)methylene) hydrazineyl)-4-oxothiazol-5(4H)-ylidene)acetate]: the zone of inhibition at 100 µg/mL in test [2] is 21 mm; in test [3], 20 mm; in test [4] it was 21 mm; in test [6], 15 to 20 mm. For the same molecule, in test [5], the minimal inhibitory concentration (MIC) was determined as 55 µM (≈ 25 µg/mL). In test [6], the “Zone of inhibition in mm” value was determined as 20 mm.

For the molecule `CCOC(=O)/C=C1/SC(N/N=C/c2c(-c3ccc(Br)cc3)nc3ncccn23)=NC1=O` [Compound K26, Ethyl(E)-2-(2-(2-((E)-(2-(4-bromophenyl)imidazo[1,2-a]pyrimidin-3-yl)methylene) hydrazineyl)-4-oxothiazol-5(4H)-ylidene)acetate], the zone of inhibition at 100 µg/mL in test [2] and in test [6] was 15 mm in each case. Also, the MIC in test [5] is 50.2 µM (≈ 25.1 µg/mL).

For the molecule `NC(=O)c1cnccn1` [PZA, pyrazinamide, reference compound], the MIC in test [5] was 25.3 µM (≈ 3.12 µg/mL).

With `[H]/N=C(/N)N[C@H]1[C@H](O)[C@@H](O)[C@H](O[C@@H]2O[C@@H](C)[C@](O)(C=O)[C@H]2O[C@@H]2O[C@@H](CO)[C@H](O)[C@@H](O)[C@@H]2NC)[C@@H](N/C(N)=N\[H])[C@@H]1O` [STM, streptomycin, reference compound], the MIC in test [5] came out at 10.7 µM (≈ 6.25 µg/mL).
